Measurements as given in article PMC5766731 (Clinical Pharmacokinetics, 2017).
Read-outs that look alike come from different tables or passages of the source.

Columns and labels:
[1] = dogs, cited from earlier work
[2] = rats, oral route; cited from earlier work
[3] = Part I single ascending-dose pharmacokinetics; format: in vivo, human; settings: for t max / AUCt / AUC∞ / C max / CL/F_obs / V z/F_obs / t ½ / λz: part I, fasted; for t max: mean (range) per footnote; for AUCt / AUC∞ / C max / CL/F_obs / V z/F_obs / t ½ / λz: mean ± SD
[4] = system: serum erythropoietin (EPO), hemoglobin, hematocrit, reticulocyte count; test: Part III pharmacodynamics; format: in vivo, human; settings: single 150 mg
How it was run: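 Serum EPO, hemoglobin, hematocrit and reticulocyte count were measured in blood taken before and after oral dosing. Regimens: part I single fasted doses 10–300 mg vs placebo; part II 100–300 mg on Days 1, 3, 5 vs placebo; part III single 150 mg, fasted vs fed, men and women. EPO expressed baseline-corrected. Post-dose vs baseline compared by paired two-sided t test, α = 0.05.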

[5] = cited from earlier work
[6] = Part II urinary recovery of ZYAN1; format: in vivo, human; settings: urine
How it was run: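 Urine collected pre-dose and over 0–12, 12–24, 24–36 and 36–48 h: after the single dose (10–300 mg, part I) or after each alternate-day dose on Days 1, 3 and 5 (part II). Total volume recorded; 5 mL aliquots stored at –80 ± 10 °C. Acetonitrile precipitation and LC-MS/MS with analog internal standard, urine calibration 2–5000 ng/mL, LLOQ 2 ng/mL. Amount and percentage of dose recovered calculated.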

serum EPO levels = settings: acute pharmacodynamic animal model; cited from earlier work
[7] = rats, 1-month toxicity study; cited from earlier work
[8] = Part III sex and food effect pharmacokinetics; format: in vivo, human; settings: for AUCt / AUC∞ / C max / CL/F_obs / HL_Lambda_z (terminal half-life) / V z/F_obs / λz: part III, single oral 150 mg, n = 10, mean ± SD
How it was run: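 Open-label crossover at a single 150 mg oral dose, with at least 14 days washout and an overnight fast of at least 10 h before each dose. Period I: 12 subjects (6 men, 6 women), fasted. Period II: 10 subjects (5 men, 5 women) given a high-fat, roughly 800–1000 calorie breakfast 30 min pre-dose. Drug measured in diluted blood by LC-MS/MS (2–5000 ng/mL). Food effect tested by two-sided t test, α = 0.05.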

[9] = mice, oral route; cited from earlier work

## O=C(O)CNC(=O)c1c(O)c2ccccc2n(OCC2CC2)c1=O [ZYAN1]
[1]; 1-month toxicity study
  maximum tolerated dose (MTD): 15 mg/kg
[1]; 28-day toxicity study
  no observed adverse effect level (NOAEL): 5 mg/kg
[2]
  tolerated dose, single-dose study: up to 800 mg/kg
[3]; 30-fold single dose range, slight deviation at higher doses
  dose proportionality of C max and AUC: almost dose-proportional increase
[3]; across single doses 10-300 mg
  V d, range: 28 to 47 L
  apparent oral CL, range: 2 to 2.9 L/h
[3]; single oral dose 10 mg
  t max: 2.50 (1.50–3.00) h
  AUCt: 3597.269 ± 549.116 ng·h/mL
  AUC∞: 3659.531 ± 551.508 ng·h/mL
  C max: 566.467 ± 163.031 ng/mL
  CL/F_obs: 2784.592 ± 417.679 mL/h
  V z/F_obs: 27,683.707 ± 4805.113 mL
  t ½: 6.976 ± 1.390 h
  λz: 0.102 ± 0.019 h⁻¹
[3]; single oral dose 25 mg
  t max: 1.25 (1.00–2.50) h
  AUCt: 9177.789 ± 2359.163 ng·h/mL
  AUC∞: 9269.839 ± 2396.986 ng·h/mL
  C max: 1634.500 ± 299.429 ng/mL
  CL/F_obs: 2870.759 ± 817.646 mL/h
  V z/F_obs: 27,950.696 ± 5329.29 mL
  t ½: 6.917 ± 0.923 h
  λz: 0.102 ± 0.016 h⁻¹
[3]; single oral dose 50 mg
  t max: 2.25 (1.00–5.00) h
  AUCt: 24,518.328 ± 5125.235 h·ng/mL
  AUC∞: 24,847.379 ± 5242.290 h·ng/mL
  C max: 2959.333 ± 686.898 ng/mL
  CL/F_obs: 2084.748 ± 417.943 mL/h
  V z/F_obs: 30,578.971 ± 10,323.282 mL
  t ½: 10.434 ± 3.857 h
  λz: 0.074 ± 0.024 h⁻¹
[3]; single oral dose 100 mg
  t max: 2.25 (1.00–5.00) h
  AUCt: 46,844.762 ± 13,259.837 h·ng/mL
  AUC∞: 47,320.651 ± 13,358.696 h·ng/mL
  C max: 6745.000 ± 1958.132 ng/mL
  CL/F_obs: 2271.507 ± 686.413 mL/h
  V z/F_obs: 33,572.508 ± 10,971.959 mL
  t ½: 10.685 ± 3.249 h
  λz: 0.071 ± 0.023 h⁻¹
[3]; single oral dose 150 mg
  t max: 3.00 (2.50–5.00) h
  AUCt: 54,401.071 ± 12,592.181 h·ng/mL
  AUC∞: 54,672.481 ± 12,686.075 h·ng/mL
  C max: 8119.333 ± 1269.627 ng/mL
  CL/F_obs: 2891.042 ± 782.208 mL/h
  V z/F_obs: 46,536.434 ± 9434.457 mL
  t ½: 11.357 ± 1.616 h
  λz: 0.062 ± 0.008 h⁻¹
[3]; single oral dose 200 mg
  t max: 2.25 (1.50–5.00) h
  AUCt: 76,515.016 ± 6992.709 h·ng/mL
  AUC∞: 76,728.333 ± 7061.227 h·ng/mL
  C max: 12,080.667 ± 3430.123 ng/mL
  CL/F_obs: 2625.566 ± 248.239 mL/h
  V z/F_obs: 36,035.031 ± 6400.263 mL
  t ½: 9.502 ± 1.270 h
  λz: 0.074 ± 0.01 h⁻¹
[3]; single oral dose 300 mg
  t max: 2.00 (1.00–5.00) h
  AUCt: 115,898.815 ± 45,549.563 h·ng/mL
  AUC∞: 116,226.587 ± 45,834.174 h·ng/mL
  C max: 17,858.333 ± 2899.189 ng/mL
  CL/F_obs: 2835.924 ± 799.195 mL/h
  V z/F_obs: 38,836.681 ± 12,903.706 mL
  t ½: 9.484 ± 1.325 h
  λz: 0.074 ± 0.011 h⁻¹
[3]; single doses 10-300 mg
  t ½, range: 6.9 to 11.3 h
[3]; single doses 10-300 mg (30-fold range)
  median time to C max (t max): approximately 2.5 h
[4]
  mean serum EPO concentrations, fasted vs fed: no apparent difference
[4]; fasted or fed
  mean serum EPO concentrations, male vs female subjects: no apparent difference
[5]; rats vs normal control rats
  effect of acute and chronic kidney failure models on pharmacokinetics: did not alter the pharmacokinetics
[5]; rats
  increase in the exposure after complete removal of both kidneys: 2 fold
[6]; 100 mg, Day 1
  Amount recovered [mean ± SD]: 50.13 ± 14.99 mg
  Percentage recovered [mean ± SD]: 50.132 ± 14.998%
[6]; 100 mg, Day 3
  Amount recovered [mean ± SD]: 41.00 ± 11.07 mg
  Percentage recovered [mean ± SD]: 41.001 ± 11.071%
[6]; 100 mg, Day 5
  Amount recovered [mean ± SD]: 50.14 ± 12.16 mg
  Percentage recovered [mean ± SD]: 50.137 ± 12.160%
[6]; 150 mg, Day 1
  Amount recovered [mean ± SD]: 52.77 ± 6.85 mg
  Percentage recovered [mean ± SD]: 35.178 ± 4.566%
[6]; 150 mg, Day 3
  Amount recovered [mean ± SD]: 54.64 ± 13.35 mg
  Percentage recovered [mean ± SD]: 36.427 ± 8.900%
[6]; 150 mg, Day 5
  Amount recovered [mean ± SD]: 44.23 ± 8.18 mg
  Percentage recovered [mean ± SD]: 29.488 ± 5.453%
[6]; 200 mg, Day 1
  Amount recovered [mean ± SD]: 64.95 ± 25.50 mg
  Percentage recovered [mean ± SD]: 32.474 ± 12.749%
[6]; 200 mg, Day 3
  Amount recovered [mean ± SD]: 66.09 ± 8.74 mg
  Percentage recovered [mean ± SD]: 33.044 ± 4.371%
[6]; 200 mg, Day 5
  Amount recovered [mean ± SD]: 75.76 ± 12.76 mg
  Percentage recovered [mean ± SD]: 37.880 ± 6.381%
[6]; 300 mg, Day 1
  Amount recovered [mean ± SD]: 82.97 ± 35.69 mg
  Percentage recovered [mean ± SD]: 27.656 ± 11.899%
[6]; 300 mg, Day 3
  Amount recovered [mean ± SD]: 92.22 ± 41.92 mg
  Percentage recovered [mean ± SD]: 30.741 ± 13.972%
[6]; 300 mg, Day 5
  Amount recovered [mean ± SD]: 99.15 ± 34.40 mg
  Percentage recovered [mean ± SD]: 33.050 ± 11.466%
Serum EPO levels
  serum EPO levels: dose-related increase
[7]
  maximum tolerated dose (MTD): 60 mg/kg
[8]; fed vs fasting, single 150 mg
  decrease of C max by ingestion of food: 2.39 times
[8]; Fasting
  AUCt: 71,331.577 ± 25,663.234 h·ng/mL
  AUC∞: 71,696.758 ± 25,837.440 h·ng/mL
  C max: 10,352.800 ± 3076.528 ng/mL
  CL/F_obs: 2479.865 ± 1333.719 mL/h
  HL_Lambda_z (terminal half-life): 11.048 ± 3.378 h
  V z/F_obs: 37,927.046 ± 18,082.141 mL
  λz: 0.067 ± 0.015 h⁻¹
[8]; Fed (high-fat breakfast)
  AUCt: 59,005.375 ± 16,846.249 h·ng/mL
  AUC∞: 59,561.279 ± 17,228.977 h·ng/mL
  C max: 4322.000 ± 1317.961 ng/mL
  CL/F_obs: 2801.105 ± 1109.706 mL/h
  HL_Lambda_z (terminal half-life): 11.328 ± 3.691 h
  V z/F_obs: 45,070.176 ± 19,928.748 mL
  λz: 0.066 ± 0.017 h⁻¹
[8]; single 150 mg
  AUC values, fed vs fasting: decreased
  mean C max, male vs female subjects: not statistically significant
  mean t ½, fed vs. fasted: similar
[8]; single 150 mg, small group, qualitative
  exposure, female vs male subjects: female subjects had a higher exposure than males
[9]
  tolerated dose, single-dose study: up to 300 mg/kg
